From PubChem
TAAR1 antag: antagonists of human TAAR1. Q96RJ0. CHO RD-HGA16 TAAR1, Fluo-8 calcium fluorescence, antagonist. inhibition, % at 3 µM. 360,000 compounds, 1.5% hits. AID 624466;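 active means inhibition above a per-plate cutoff, the mean inhibition of test compounds on that plate plus 3 SD, cut at about 49% in these data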;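 further: 0% = DMSO plus EC80 beta-PEA response and 100% = DMSO alone without agonist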
Target sequence (Q96RJ0 whole entry, looked up): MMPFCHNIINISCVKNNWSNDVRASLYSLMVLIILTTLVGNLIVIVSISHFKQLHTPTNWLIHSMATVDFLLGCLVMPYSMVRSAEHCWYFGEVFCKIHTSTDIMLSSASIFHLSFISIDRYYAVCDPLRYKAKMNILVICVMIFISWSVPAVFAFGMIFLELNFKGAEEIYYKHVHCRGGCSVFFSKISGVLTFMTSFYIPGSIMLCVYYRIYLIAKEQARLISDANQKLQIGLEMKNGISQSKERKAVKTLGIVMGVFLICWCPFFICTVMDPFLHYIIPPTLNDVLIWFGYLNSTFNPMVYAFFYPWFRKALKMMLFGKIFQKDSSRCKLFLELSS
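Material: CHO RD-HGA16 cells bearing hTAAR1; compound dosing: one-point dosing, 3 µM nominal final; schedule: dye loading 75 min at 37 °C, then 30 min room temperature; measured by: calcium fluorescence with Fluo-8; control set: vehicle and agonist controls; replication: n of 1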
NS3 helicase inh: HCV NS3 helicase inhibition | NS3 helicase DNA unwinding, Cy5 molecular beacon fluorescence | inhibition, % at 10.9 µM | 290,000 compounds, 0.56% hits | AID 1800;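 active means inhibition above the mean of all tested compounds plus 3 SD, set per campaign, cut at about 35% in these data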;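 further: 0% = DMSO wells and 100% = thioflavine S control wells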
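Test system: hepatitis C virus NS3 helicase domain fragment enzyme. Also added: annealed dual-labelled DNA beacon duplex, ATP-started. Timing: 60 min unwinding reaction at 25 °C after ATP addition. Technique: Cy5 fluorescence. Measure: % inhibition of unwinding.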
TAAR1 agonist: agonists of human TAAR1 | Q96RJ0 | CHO RD-HGA16 TAAR1, Fluo-8 calcium fluorescence; vehicle wells 0%, saturating PEA agonist 100% | activation, % at 3 µM | 360,000 compounds, 0.99% hits | AID 624467;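 active means activation above the mean activation of all test compounds in the run plus 3 SD, cut at about 38% in these data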
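Assay system: CHO-derived RD-HGA16 cells with stable Gα16 and human TAAR1; timing: 17-24 h seeding, 75 min 37 °C dye, 30 min RT; read-out: % activation from peak over basal fluorescence ratio, DMSO-to-PEA scaled; measured by: kinetic Fluo-8 calcium fluorescence; benchmarks: low control DMSO, high control PEA (EC100); doses: 3 µM single concentration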
rCAG RNA binder: molecules binding r(CAG) RNA repeats. r(CAG) RNA repeat, TO-PRO-1 dye displacement fluorescence. inhibition, % at 3 µM. 370,000 compounds, 1.3% hits. AID 651821;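 active means inhibition above the plate cutoff, the mean of all test compounds on that plate plus 3 SD, cut at about 35% in these data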;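 further: 0% = DMSO alone and 100% = 100 µM mitoxantrone as full dye displacement; higher means more dye released from RNA so lower well fluorescence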
HCV core dimer: blocks dimerization of HCV core protein | TR-FRET GST/Flag-core106 dimerization, 1536-well | inhibition, % at 5 µM | 300,000 compounds, 0.33% hits;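 active means inhibition above the mean of all tested compounds plus 3 SD, set per screening campaign, cut at about 45% in these data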
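System – GST-tagged and Flag-tagged HCV core protein residues 1-106 · Repeats – one well for each compound · Technique – TR-FRET 671 and 617 nm emission · Doses – one concentration, 5 µM, in 0.5% DMSO · Times – 4 h, 22.5 °C incubation · Also added – Eu donor and XL665 acceptor anti-tag antibodies · Measure – percent inhibition of core106 dimerization signal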
* = called active by the depositor. Hits are enriched below; roughly 3.7% of the tested compounds scored in any of these assays.

What do the screens show for `O=C(N=Nc1c(O)[nH]c2ccccc12)c1cccs1`?
TAAR1 antag: 26; NS3 helicase inh: 0; TAAR1 agonist: 0; rCAG RNA binder: 10; HCV core dimer: -15

Results for CCN(CC)C(=O)CC[C@H]1CC[C@]2(CCCN(C3CCCCC3)C2)O1 ?
rCAG RNA binder: 3

How did COCCCNC(=O)c1ccc(Cn2c(=O)c3ccccc3n(Cc3ccc(Br)cc3)c2=O)cc1 do in these assays?
rCAG RNA binder: 9

Results for CCOC(=O)c1ccc(NC(=S)NCCc2ccccc2)cc1 ?
TAAR1 antag: 4; NS3 helicase inh: -11; TAAR1 agonist: 39*; rCAG RNA binder: 4; HCV core dimer: 0

What do the screens show for `CCn1c(N2CCN(S(=O)(=O)c3ccc(Cl)cc3)CC2)nc2ccccc21`?
TAAR1 antag: 72*; NS3 helicase inh: -17; TAAR1 agonist: 20; rCAG RNA binder: -4; HCV core dimer: 4

How did Oc1cccc(Nc2nc(O)c(/C=C3\C=Nc4ccccc43)s2)c1 do in these assays?
TAAR1 antag: 40; NS3 helicase inh: -12; TAAR1 agonist: 19; rCAG RNA binder: 48*; HCV core dimer: 2

What do the screens show for `N=C1C(c2nc(-c3ccc(Br)cc3)cs2)=C(O)CN1NC(=O)c1ccc([N+](=O)[O-])cc1`?
TAAR1 antag: -18; NS3 helicase inh: 9; TAAR1 agonist: 6; rCAG RNA binder: 5; HCV core dimer: 53*

How did C[C@@H](C(=O)NCc1ccccc1)[C@H]1C[C@]1(C)[C@H](NC(=O)OCc1ccccc1)c1ccccc1 do in these assays?
TAAR1 antag: 62*; NS3 helicase inh: -11; TAAR1 agonist: 13; rCAG RNA binder: -6; HCV core dimer: 4

Results for CCOc1cc(CNc2ccc(N3CCCCC3)cc2)cc(Br)c1OCC(=O)NC(C)(C)C ?
TAAR1 antag: -24; NS3 helicase inh: 20; TAAR1 agonist: 3; rCAG RNA binder: 2; HCV core dimer: 4

Results for CCOC(=O)C1CCCN(C(=O)c2ccc(-c3ccc([N+](=O)[O-])cc3)o2)C1 (stereo not drawn) ?
TAAR1 antag: 37; TAAR1 agonist: 49*; rCAG RNA binder: 11; HCV core dimer: 21

What do the screens show for `Cc1ccc(S(C)(=O)=O)cc1C(=O)OCC(=O)N(Cc1ccccc1)Cc1ccccc1`?
TAAR1 antag: 54*; TAAR1 agonist: 17; rCAG RNA binder: 1

How did Cc1ccc(CN2CCCCC(NC(=O)c3ccc(-c4ccccc4)cc3)C2=O)cc1 (stereo not drawn) do in these assays?
rCAG RNA binder: 7

What do the screens show for `CC(C)CC(OC(=O)c1cccs1)C(=O)NCc1ccco1` (stereo not drawn)?
TAAR1 antag: -5; NS3 helicase inh: 25; TAAR1 agonist: 4; rCAG RNA binder: 4; HCV core dimer: 49*

Results for CC(=O)CC[C@@H]1CC[C@]2(CCCN(C(=O)C3CCCC3)C2)O1 ?
rCAG RNA binder: -1

Results for CCCCc1c(C)nc2ccc(OC)cc2c1SCCC(=O)O ?
TAAR1 antag: -35; TAAR1 agonist: -3; rCAG RNA binder: 12; HCV core dimer: 4

How did O=c1oc(-c2ccccc2)nc2sc3c(c12)CCC3 do in these assays?
TAAR1 antag: -4; NS3 helicase inh: 4; TAAR1 agonist: -2; rCAG RNA binder: 21; HCV core dimer: 59*

Results for CN(N=Cc1ccc(N(C)C)cc1)C(=O)c1ccccc1N ?
TAAR1 antag: 0; TAAR1 agonist: 0; rCAG RNA binder: 0

How did COc1ccccc1CCC(=O)Nc1nccs1 do in these assays?
TAAR1 antag: 7; NS3 helicase inh: 0; TAAR1 agonist: 1; rCAG RNA binder: -3; HCV core dimer: -2

What do the screens show for `COC(=O)[C@]12C[C@H](CC(=O)NCCCN3CCCC3=O)C(=O)N(Cc3ccc(Cl)cc3Cl)C1=C[C@H](C1CCCC1)O[C@@H]2C`?
rCAG RNA binder: 9

What do the screens show for `COc1ccc(/C=C(/CC(=O)Nc2ccccc2)c2nc3ccccc3s2)cc1`?
TAAR1 antag: -27; NS3 helicase inh: 1; TAAR1 agonist: 4; rCAG RNA binder: 18; HCV core dimer: 58*

How did CC(=O)Nc1sc(/C(C#N)=C\c2cccc(Cl)c2)nc1-c1ccc(C)cc1 do in these assays?
TAAR1 antag: 52*; NS3 helicase inh: -1; TAAR1 agonist: 33; rCAG RNA binder: 5; HCV core dimer: -4

What do the screens show for `COC(=O)C1=C[C@@H](C(=O)OC)C2C3=C(C(=O)C24CCCCC4)[C@H](C)n2c(=O)n(-c4ccccc4)c(=O)n2[C@@H]3C1` (stereo partly drawn)?
TAAR1 antag: 52*; TAAR1 agonist: 12; rCAG RNA binder: -4; HCV core dimer: 14

What do the screens show for `N#Cc1c(NC(=O)/C=C/C(=O)O)sc2c1CCN(Cc1ccccc1)C2`?
TAAR1 antag: -5; NS3 helicase inh: 26; TAAR1 agonist: 2; rCAG RNA binder: 13; HCV core dimer: 69*

What do the screens show for `CO[C@@H]1[C@H](O)CC[C@]2(O)CN(c3ccccc3)[C@](C)([C@H](O)CC=C(C)C)[C@@H]12`?
TAAR1 antag: -29; TAAR1 agonist: 6; rCAG RNA binder: 6

How did CC(C)n1c(SCC(=O)Nc2ccccc2N2CCOCC2)nc2c1c(=O)n(C)c(=O)n2C do in these assays?
TAAR1 antag: -1; NS3 helicase inh: 9; TAAR1 agonist: 9; rCAG RNA binder: -3; HCV core dimer: 1

How did COCCCNC(=O)C[C@H]1C[C@@]2(C(=O)OC)C(=C[C@H](COCc3ccccc3)O[C@@H]2C)N(Cc2cccc3ccccc23)C1=O do in these assays?
rCAG RNA binder: 6

Results for S=c1sc2c(Cl)ncnc2n1-c1ccccc1 ?
TAAR1 antag: 54*; NS3 helicase inh: -2; TAAR1 agonist: 0; rCAG RNA binder: -2

How did Nc1ccn([C@@H]2O[C@H](C(=O)N[C@H](Cc3ccccc3)C(=O)N3CCN(C(=O)N4CCCCC4)CC3)[C@@H](O)[C@H]2O)c(=O)n1 do in these assays?
TAAR1 antag: -5; TAAR1 agonist: -1; rCAG RNA binder: 2

What do the screens show for `CCOc1ccc(Cl)cc1-c1cc(C(=O)Nc2ccc(OC)cc2OC)[nH]n1`?
TAAR1 antag: 15; TAAR1 agonist: 4; rCAG RNA binder: 7

Results for O=C(Nc1cccs1)Nc1ccc(F)cc1F ?
TAAR1 antag: -10; NS3 helicase inh: 9; TAAR1 agonist: 39*; rCAG RNA binder: 1; HCV core dimer: 3

How did CCOCC(=O)NC(=O)N1C[C@H]2CON(C)[C@H]2C[C@H]1c1ccc(OC)cc1 do in these assays?
rCAG RNA binder: 2

How did C=CCC[C@H](Cc1ccc(F)cc1)C(=O)OC[C@@H](Cc1c[nH]c2ccccc12)NC(=O)[C@H](CC=C)CC(=O)NCCO do in these assays?
TAAR1 antag: 51*; TAAR1 agonist: 14; rCAG RNA binder: -7

What do the screens show for `O=C(NC1CCc2ccccc21)c1cc(-c2ccc(Cl)cc2)nc2ccccc12` (stereo not drawn)?
rCAG RNA binder: 4

How did CSc1nc(-c2ccco2)cc(C(F)(F)F)c1C#N do in these assays?
TAAR1 antag: -19; NS3 helicase inh: 2; TAAR1 agonist: 6; rCAG RNA binder: 5; HCV core dimer: 6
